Data reported in ChEMBL document CHEMBL4808183, “Betulonic Acid Derivatives Interfering with Human Coronavirus 229E Replication via the nsp15 Endoribonuclease” (J Med Chem, 2021).
Activity calls are given as the source filed them. The rule behind the calls is not given here.

Tests used:
[1] = molecular target: Replicase polyprotein 1ab (Human coronavirus 229E) (UniProt P0C6X1); assay: Inhibition of nsp15 in Human coronavirus 229E infected in human embryonic lung fibroblast cells assessed as reduction in viral RNA synthesis at early stage of RNA synthesis at 6.3 uM treated 6 hrs post infection by RT-qPCR based time-of-addition assay; format: cell-based
[2] = (§1) Antiviral activity against Human coronavirus 229E infected in human embryonic lung fibroblast cells assessed as reduction in virus-induced cytopathic effect incubated for 5 days by MTS cell viability assay; format: functional, cell-based; conditions: 120 h
Method in brief: (§2)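 Confluent HEL cell cultures given serial compound dilutions together with HCoV-229E at MOI 100 and held 5 days at 35 °C. Virus-induced CPE was scored by microscopy. MTS reagent was then added and absorbance at 490 nm read 24 h later. EC50 was taken from the MTS or microscopic read-out and CC50 from MTS. SI = CC50/EC50, both by MTS. Mean ± SEM of three independent experiments.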

[3] = Antiviral activity against Human coronavirus 229E infected in human embryonic lung fibroblast cells assessed as reduction in virus-induced cytopathic effect incubated for 5 days by microscopy; format: functional, cell-based; conditions: 120 h; method in brief: as §2
[4] = Cytotoxicity against mock-infected human embryonic lung fibroblast cells incubated for 5 days by MTS assay; format: cell-based; conditions: time 5 day; method in brief: as §2
[5] = as §1, with “Selectivity index, ratio of CC50 for cytotoxicity against mock-infected human embryonic lung fibroblast cells incubated for 5 days by MTS assay to EC50 for antiviral” for “Antiviral”; format: toxicity, cell-based; conditions: time 5 day, read-out: Ratio CC50/EC50; method in brief: as §2
SARS-CoV-2 = assay: Antiviral activity against SARS-CoV-2 infected in eGFP expressing Vero E6 cells assessed as reduction in virus-induced cytopathic effect cells pretreated for 24 hrs measure after 4 days post infection by MTS cell viability assay; format: functional, organism-based; conditions: Severe acute respiratory syndrome coronavirus 2
[6] = tested on: Human immunodeficiency virus; assay: Antiviral activity against HIV; format: functional, organism-based
[7] = tested on: Herpes simplex virus unknown type; assay: Antiviral activity against Herpes simplex virus; format: functional
Vaccinia virus = assay: Antiviral activity against Vaccinia virus; format: functional, organism-based; conditions: Orthopoxvirus vaccinia
Human adenovirus 2 = assay: Antiviral activity against Adenovirus; format: functional
[8] = tested on: Vesicular stomatitis virus; assay: Antiviral activity against Vesicular stomatitis virus; format: functional, organism-based
Coxsackievirus B4 = assay: Antiviral activity against Coxsackie B4 virus; format: functional, organism-based
[9] = tested on: Respiratory syncytial virus; assay: Antiviral activity against Respiratory syncytial virus; format: functional, organism-based
Human respirovirus 3 = assay: Antiviral activity against Parainfluenza-3 virus; format: functional, organism-based
Reovirus sp. = assay: Antiviral activity against Reovirus-1; format: functional, organism-based
Sindbis virus = assay: Antiviral activity against Sindbis virus; format: functional, organism-based
Punta Toro virus = assay: Antiviral activity against Punta Toro virus; format: functional, organism-based
Yellow fever virus = assay: Antiviral activity against Yellow fever virus; format: functional, organism-based
Influenza A virus = assay: Antiviral activity against Influenza virus; format: functional
[10] = molecular target: Replicase polyprotein 1ab (Human coronavirus 229E) (UniProt P0C6X1); assay: Inhibition of nsp15 in Human coronavirus 229E infected in human embryonic lung fibroblast cells assessed as reduction in viral RNA synthesis at early stage of RNA synthesis at 15 uM treated 6 hrs post infection by RT-qPCR based time-of-addition assay; format: cell-based
Method in brief: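 Confluent HEL cells infected with HCoV-229E (MOI 100). Compound at 15 μM was added at -0.5 to 8 h p.i. At 16 h p.i. cells were washed with ice-cold PBS and lysed on ice, then heated 10 min at 75 °C and DNase-treated. Viral RNA was measured by one-step RT-qPCR against the N gene, using a plasmid standard for absolute copies. Values are relative to the no-compound virus control, from two independent experiments.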

Fibroblast [11] = assay: Inhibition of nsp15 K60R drug-resistant mutant in Human coronavirus 229E infected in human embryonic lung fibroblast cells assessed as reduction in virus yield; format: cell-based
Method in brief: (§3)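 Virus yield assay in confluent HEL cells. Serial compound dilutions were added, and cells were infected at MOI 100 with wild-type, EndoU-deficient (H250A nsp15) or passage-selected (K60R or T66I nsp15) HCoV-229E. After 4 h at 35 °C, the inoculum was removed and compound re-added. Supernatant was lysed at 3 days p.i. and N-gene RNA copies measured by one-step RT-qPCR. Results are fold reduction versus the no-compound control, from three independent experiments.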

Fibroblast [12] = assay: Inhibition of nsp15 T66I drug-resistant mutant in Human coronavirus 229E infected in human embryonic lung fibroblast cells assessed as reduction in virus yield; format: cell-based; method in brief: as §3
[13] = Antiviral activity against Human coronavirus 229E harboring reverse engineered EndoU-deficient H250A mutant infected in human embryonic lung fibroblast cells assessed as fold reduction in virus yield measured up to 40 uM; format: functional; conditions: dose microM <=40; method in brief: as §3
[14] = molecular target: Replicase polyprotein 1ab (Human coronavirus 229E) (UniProt P0C6X1); assay: Inhibition of nsp15 in wild type Human coronavirus 229E infected in human embryonic lung fibroblast cells assessed as reduction in virus yield; format: cell-based
Method in brief: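 Confluent HEL cells (or semiconfluent 16HBE) with serial compound dilutions, infected with wild-type HCoV-229E at MOI 100. After 4 h at 35 °C the inoculum was removed and compound re-added. Supernatants were taken at 3 days p.i., lysed, and heated 10 min at 75 °C. Three independent experiments.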

Row | SMILES | EC50 [2] [nM] | EC50 [3] [nM] | CC50 at 120 h [4] [nM] | selectivity ratio at 120 h [5] | Activity [6] | Activity [7] | Activity (Vaccinia virus) | Activity (Human adenovirus 2) | Activity [8] | Activity (Coxsackievirus B4) | Activity [9] | Activity (Human respirovirus 3) | Activity (Reovirus sp.) | Activity (Sindbis virus) | Activity (Punta Toro virus) | Activity (Yellow fever virus) | Activity (Influenza A virus) | also measured
1 | CO/C1=C\C(C)=C\[C@@H](C)[C@@H](O)[C@@H](C)C/C(C)=C/C=C/[C@H](OC)[C@@H]([C@@H](C)[C@@H](O)[C@H](C)[C@@]2(O)C[C@@H](O)[C@H](C)[C@@H](C(C)C)O2)OC1=O |  |  |  |  |  |  |  |  |  |  |  |  |  |  |  |  |  | Activity [1]: Active
2 | CC(C)[C@@H]1CC[C@]2(C(=O)O)CC[C@]3(C)[C@H](CC[C@@H]4[C@@]5(C)Cc6nnn([C@@H](C)c7ccccc7)c6C(C)(C)[C@@H]5CC[C@]43C)[C@@H]12 | 13000 | 6100 | > 99000 | > 7.6 | inactive | inactive | inactive | inactive | inactive | inactive | inactive | inactive | inactive | inactive | inactive | inactive | inactive | Activity (SARS-CoV-2): Active
3 | C=C(C)[C@@H]1CC[C@]2(C(=O)O)CC[C@]3(C)[C@H](CC[C@@H]4[C@@]5(C)Cc6nnn([C@@H](C)c7ccccc7)c6C(C)(C)[C@@H]5CC[C@]43C)[C@@H]12 | 650 | 600 | 49000 | 76 | inactive | inactive | inactive | inactive | inactive | inactive | inactive | inactive | inactive | inactive | inactive | inactive | inactive | Activity (SARS-CoV-2): Active; Activity [10]: Active; EC99 (Fibroblast [11]): 2.9 µM; Activity (Fibroblast [12]): inactive; fold change (FC) [13]: 23; fold change (FC) [14]: 1480
4 | C=C(C)[C@@H]1CC[C@]2(C(=O)O)CC[C@]3(C)[C@H](CC[C@@H]4[C@@]5(C)Cc6nnn(Cc7cccc8[nH]ccc78)c6C(C)(C)[C@@H]5CC[C@]43C)[C@@H]12 | 92 | 100 | 2400 | 27 | inactive | inactive | inactive | inactive | inactive | inactive | inactive | inactive | inactive | inactive | inactive | inactive | inactive | 
5 | C=C(C)[C@@H]1CC[C@]2(C(=O)O)CC[C@]3(C)[C@H](CC[C@@H]4[C@@]5(C)Cc6nnn(Cc7ccccc7)c6C(C)(C)[C@@H]5CC[C@]43C)[C@@H]12 | 850 | 710 | 12000 | 14 | inactive | inactive | inactive | inactive | inactive | inactive | inactive | inactive | inactive | inactive | inactive | inactive | inactive | 
6 | C=C(C)[C@@H]1CC[C@]2(C(=O)O)CC[C@]3(C)[C@H](CC[C@@H]4[C@@]5(C)Cc6nnn(CCCCCCC)c6C(C)(C)[C@@H]5CC[C@]43C)[C@@H]12 | 2000 | 1100 | 16000 | 8 | inactive | inactive | inactive | inactive | inactive | inactive | inactive | inactive | inactive | inactive | inactive | inactive | inactive | 
7 | N#C[C@@]1(c2ccc3c(N)ncnn23)O[C@H](CO)[C@@H](O)[C@H]1O [GS-441524] | 2300 | 3200 | > 100000 | > 44 |  |  |  |  |  |  |  |  |  |  |  |  |  | EC99 (Fibroblast [11]): > 40 µM; Activity (Fibroblast [12]): Active
8 | C=C(C)[C@@H]1CC[C@]2(C(=O)O)CC[C@]3(C)[C@H](CC[C@@H]4[C@@]5(C)Cc6nn[nH]c6C(C)(C)[C@@H]5CC[C@]43C)[C@@H]12 | 4300 | 3400 | 8300 | 1.9 | inactive | inactive | inactive | inactive | inactive | inactive | inactive | inactive | inactive | inactive | inactive | inactive | inactive | 
9 | C=C(C)[C@@H]1CC[C@]2(C(=O)O)CC[C@]3(C)[C@H](CC[C@@H]4[C@@]5(C)Cc6nnn(CCc7c[nH]c8ccccc78)c6C(C)(C)[C@@H]5CC[C@]43C)[C@@H]12 | 560 | 240 | 3200 | 6 | inactive | inactive | inactive | inactive | inactive | inactive | inactive | inactive | inactive | inactive | inactive | inactive | inactive | 
10 | C=C(C)[C@@H]1CC[C@]2(C(=O)O)CC[C@]3(C)[C@H](CC[C@@H]4[C@@]5(C)Cc6nnn(Cc7ccncc7)c6C(C)(C)[C@@H]5CC[C@]43C)[C@@H]12 | 2500 | 2400 | 17000 | 7 | inactive | inactive | inactive | inactive | inactive | inactive | inactive | inactive | inactive | inactive | inactive | inactive | inactive | 
11 | C=C(C)[C@@H]1CC[C@]2(C(=O)O)CC[C@]3(C)[C@H](CC[C@@H]4[C@@]5(C)Cc6nnn(Cc7cc(OC)c(OC)c(OC)c7)c6C(C)(C)[C@@H]5CC[C@]43C)[C@@H]12 | 1900 | 1600 | 10000 | 5 | inactive | inactive | inactive | inactive | inactive | inactive | inactive | inactive | inactive | inactive | inactive | inactive | inactive | 
